Test results as given in ChEMBL document CHEMBL5058577, “EUbOPEN Chemogenomics Library 2 (Multiplex)” (2022).

Tested on: Fibroblast
Test: Multiplex assay against human fibroblast
Assay type: toxicity, cell-based
How it was run: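 Four dyes were applied at seeding to live cells: Hoechst33342, BioTracker Green Microtubule Cytoskeleton Dye, MitoTracker Red and Annexin V Alexa Fluor 680. Imaging after compound addition used a CQ1 microscope at 37°C and 5% CO2. CellPathfinder machine-learning gating then sorted cells into Hoechst high-intensity objects or normal cells, normal cells into healthy, pyknosed or fragmented nuclei, and pyknosed cells into mitotic or apoptotic, with tubulin, mitochondrial-mass and membrane-permeability phenotypes given as per cents of healthy-nucleus cells.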

[1] = 12 h, 1 µM, compound concentration 1 uM, replicate 1
[2] = 12 h, 1 µM, compound concentration 1 uM, replicate 2
[3] = 12 h, 10 µM, compound concentration 10 uM, replicate 1
[4] = 12 h, 10 µM, compound concentration 10 uM, replicate 2
[5] = 24 h, 1 µM, compound concentration 1 uM, replicate 1
[6] = 24 h, 1 µM, compound concentration 1 uM, replicate 2
[7] = 24 h, 10 µM, compound concentration 10 uM, replicate 1
[8] = 24 h, 10 µM, compound concentration 10 uM, replicate 2
[9] = 48 h, 1 µM, compound concentration 1 uM, replicate 1
[10] = 48 h, 1 µM, compound concentration 1 uM, replicate 2
[11] = 48 h, 10 µM, compound concentration 10 uM, replicate 1
[12] = 48 h, 10 µM, compound concentration 10 uM, replicate 2

Cc1c(CC(=O)O)c2cccnc2n1Cc1ccc(S(C)(=O)=O)cc1C(F)(F)F [FEVIPIPRANT]
Population Apoptotic (%) [1]: 44% | Population Fragmented Nuclei (%) [1]: 22% | Population Healthy Nuclei (%) [1]: 60% | Population Hoechst High Intensity Objects (%) [1]: 3% | Population Membrane Permeable-Phenotype (%) [1]: 1% | Population Mitochondria Different-Phenotype (%) [1]: 3% | Population Mitotic Cells (%) [1]: 55% | Population Normal (%) [1]: 96% | Population Pyknosed Nuclei (%) [1]: 18% | Population Tubulin-Different-Phenotype (%) [1]: 20% | Total Cell Count [1]: 156 | Population Apoptotic (%) [2]: 25% | Population Fragmented Nuclei (%) [2]: 33% | Population Healthy Nuclei (%) [2]: 48% | Population Membrane Permeable-Phenotype (%) [2]: 13% | Population Mitochondria Different-Phenotype (%) [2]: 12% | Population Mitotic Cells (%) [2]: 74% | Population Pyknosed Nuclei (%) [2]: 17% | Population Tubulin-Different-Phenotype (%) [2]: 56% | Population Apoptotic (%) [3]: 34% | Population Fragmented Nuclei (%) [3]: 10% | Population Healthy Nuclei (%) [3]: 71% | Population Hoechst High Intensity Objects (%) [3]: 3% | Population Membrane Permeable-Phenotype (%) [3]: 1% | Population Mitochondria Different-Phenotype (%) [3]: 4% | Population Mitotic Cells (%) [3]: 65% | Population Normal (%) [3]: 96% | Population Pyknosed Nuclei (%) [3]: 17% | Population Tubulin-Different-Phenotype (%) [3]: 25% | Total Cell Count [3]: 132 | Population Apoptotic (%) [4]: 22% | Population Fragmented Nuclei (%) [4]: 21% | Population Healthy Nuclei (%) [4]: 54% | Population Hoechst High Intensity Objects (%) [4]: 5% | Population Membrane Permeable-Phenotype (%) [4]: 9% | Population Mitochondria Different-Phenotype (%) [4]: 6% | Population Mitotic Cells (%) [4]: 77% | Population Normal (%) [4]: 94% | Population Pyknosed Nuclei (%) [4]: 23% | Population Tubulin-Different-Phenotype (%) [4]: 55% | Total Cell Count [4]: 139 | Population Apoptotic (%) [5]: 55% | Population Fragmented Nuclei (%) [5]: 14% | Population Healthy Nuclei (%) [5]: 66% | Population Hoechst High Intensity Objects (%) [5]: 3% | Population Membrane Permeable-Phenotype (%) [5]: 1% | Population Mitochondria Different-Phenotype (%) [5]: 5% | Population Mitotic Cells (%) [5]: 44% | Population Normal (%) [5]: 96% | Population Pyknosed Nuclei (%) [5]: 19% | Population Tubulin-Different-Phenotype (%) [5]: 23% | Total Cell Count [5]: 156 | Population Apoptotic (%) [6]: 52% | Population Fragmented Nuclei (%) [6]: 35% | Population Healthy Nuclei (%) [6]: 47% | Population Membrane Permeable-Phenotype (%) [6]: 4% | Population Mitochondria Different-Phenotype (%) [6]: 8% | Population Mitotic Cells (%) [6]: 48% | Population Pyknosed Nuclei (%) [6]: 17% | Population Tubulin-Different-Phenotype (%) [6]: 50% | Total Cell Count [6]: 150 | Population Apoptotic (%) [7]: 57% | Population Fragmented Nuclei (%) [7]: 16% | Population Healthy Nuclei (%) [7]: 67% | Population Hoechst High Intensity Objects (%) [7]: 1% | Population Membrane Permeable-Phenotype (%) [7]: 1% | Population Mitochondria Different-Phenotype (%) [7]: 2% | Population Mitotic Cells (%) [7]: 42% | Population Normal (%) [7]: 98% | Population Pyknosed Nuclei (%) [7]: 16% | Population Tubulin-Different-Phenotype (%) [7]: 24% | Total Cell Count [7]: 130 | Population Apoptotic (%) [8]: 31% | Population Fragmented Nuclei (%) [8]: 22% | Population Healthy Nuclei (%) [8]: 55% | Population Hoechst High Intensity Objects (%) [8]: 7% | Population Membrane Permeable-Phenotype (%) [8]: 5% | Population Mitochondria Different-Phenotype (%) [8]: 5% | Population Mitotic Cells (%) [8]: 68% | Population Normal (%) [8]: 92% | Population Pyknosed Nuclei (%) [8]: 21% | Population Tubulin-Different-Phenotype (%) [8]: 52% | Total Cell Count [8]: 146 | Population Apoptotic (%) [9]: 65% | Population Fragmented Nuclei (%) [9]: 16% | Population Healthy Nuclei (%) [9]: 67% | Population Hoechst High Intensity Objects (%) [9]: 5% | Population Membrane Permeable-Phenotype (%) [9]: 0% | Population Mitochondria Different-Phenotype (%) [9]: 4% | Population Mitotic Cells (%) [9]: 35% | Population Normal (%) [9]: 94% | Population Pyknosed Nuclei (%) [9]: 16% | Population Tubulin-Different-Phenotype (%) [9]: 16% | Total Cell Count [9]: 132 | Population Apoptotic (%) [10]: 63% | Population Fragmented Nuclei (%) [10]: 39% | Population Healthy Nuclei (%) [10]: 47% | Population Hoechst High Intensity Objects (%) [10]: 6% | Population Membrane Permeable-Phenotype (%) [10]: 4% | Population Mitochondria Different-Phenotype (%) [10]: 8% | Population Mitotic Cells (%) [10]: 36% | Population Normal (%) [10]: 93% | Population Pyknosed Nuclei (%) [10]: 12% | Population Tubulin-Different-Phenotype (%) [10]: 47% | Total Cell Count [10]: 157 | Population Apoptotic (%) [11]: 73% | Population Fragmented Nuclei (%) [11]: 22% | Population Healthy Nuclei (%) [11]: 62% | Population Hoechst High Intensity Objects (%) [11]: 2% | Population Membrane Permeable-Phenotype (%) [11]: 0% | Population Mitochondria Different-Phenotype (%) [11]: 3% | Population Mitotic Cells (%) [11]: 26% | Population Normal (%) [11]: 97% | Population Pyknosed Nuclei (%) [11]: 14% | Population Tubulin-Different-Phenotype (%) [11]: 29% | Total Cell Count [11]: 132 | Population Apoptotic (%) [12]: 58% | Population Fragmented Nuclei (%) [12]: 32% | Population Healthy Nuclei (%) [12]: 53% | Population Membrane Permeable-Phenotype (%) [12]: 3% | Population Mitochondria Different-Phenotype (%) [12]: 2% | Population Mitotic Cells (%) [12]: 41% | Population Tubulin-Different-Phenotype (%) [12]: 52% | Total Cell Count [12]: 171
